Results reported in ChEMBL document CHEMBL1135174, “The synthesis and structure-activity relationships of 4-aryl-3-aminoquinolin-2-ones: a new class of calcium-dependent, large conductance, potassium (maxi-K) channel openers targeted for post-stroke neuroprotection” (Bioorg Med Chem Lett, 2002).
One block for each molecule: values may come before it.

How the values were obtained:
Xenopus laevis = species: Xenopus laevis; assay: Tested for the effect on maxi-K-mediated outward current (mSlo) in Xenopus laevis oocytes at 20 uM; type: functional, frog
Method in brief: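 Two-electrode voltage clamp was run on Xenopus laevis oocytes expressing cloned mSlo maxi-K channels. A single drug concentration was tested in at least five oocytes against iberiotoxin-sensitive outward K+ current. Output is the average percentage change in current relative to the drug-free control (100%).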

Rattus norvegicus = assay: (§1) Tested for concentration in brain after intravenous administration (4.7 mg/kg) to male rats; type: ADME, organism-based; settings: in vivo
Method in brief: (§2)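 Male rats got an iv bolus of 4.7 mg/kg, N=3 at each time point. Whole brain and plasma were sampled through 24 h. AUC (ng-h/mL plasma, ng-h/g brain) was calculated by the trapezoidal rule over 0–24 h. Brain/plasma ratio was taken from the AUC values. Cmax, Tmax and elimination half-lives were derived for brain and plasma.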

[1] = Tested for plasma concentration after intravenous administration (4.7 mg/kg) to male rats; type: ADME, organism-based; settings: rat; method in brief: as §2
[2] = as §1; type: ADME, organism-based; set-up: dose 4.7 mg/kg, route intravenous; settings: rat; method in brief: as §2
[3] = Compound was evaluated for Tmax in brain after intravenous administration in male rats; type: ADME, organism-based; settings: rat; method in brief: as §2
[4] = Ratio of the AUC values of brain and plasma after intravenous administration (4.7 mg/kg) to male rats was evaluated; type: ADME, organism-based; settings: rat; method in brief: as §2
[5] = Ratio in brain and plasma after 0.25 hrs of intravenous administration (5 mg/kg) to male rats was evaluated; type: ADME, organism-based; settings: rat
Method in brief: (§3)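 Male rats got a single iv bolus of 5 mg/kg. Plasma and whole brain were sampled at 0.25 h and 2 h. Plasma is in ng/mL and brain in ng/g wet weight, each the mean of three animals ± standard deviation. Brain detection limit was 50 ng/g. Brain/plasma ratio was computed at each time point.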

[6] = Ratio in brain and plasma after 2 hrs of intravenous administration (5 mg/kg) to male rats was evaluated; type: ADME, organism-based; settings: rat; method in brief: as §3
[7] = Half-life in brain after intravenous administration (4.7 mg/kg) to male rats; type: ADME, organism-based; settings: rat; method in brief: as §2
[8] = Half-life in plasma after intravenous administration (4.7 mg/kg) to male rats; type: ADME, organism-based; settings: rat; method in brief: as §2
[9] = Tested for concentration in brain after 0.25 hrs of intravenous administration (5 mg/kg) to male rats; type: ADME, organism-based; settings: rat; method in brief: as §3
[10] = Tested for concentration in brain after 2 hrs of intravenous administration (5 mg/kg) to male rats; type: ADME, organism-based; settings: rat; method in brief: as §3
[11] = Tested for plasma concentration in the after 0.25 hrs of intravenous administration (5 mg/kg) to male rats; type: ADME, organism-based; settings: rat; method in brief: as §3
[12] = Tested for plasma concentration in the after 2 hrs of intravenous administration (5 mg/kg) to male rats; type: ADME, organism-based; settings: rat; method in brief: as §3
[13] = Tested for ratio in brain and plasma after 0.25 hrs of intravenous administration (5 mg/kg) to male rats; type: ADME, organism-based; settings: rat; method in brief: as §3
[14] = Tested for ratio in brain and plasma after 2 hrs of intravenous administration (5 mg/kg) to male rats; type: ADME, organism-based; settings: rat; method in brief: as §3
[15] = Tested for plasma concentration after 0.25 hrs of intravenous administration (5 mg/kg) to male rats; type: ADME, organism-based; settings: rat; method in brief: as §3
[16] = Tested for plasma concentration after 2 hrs of intravenous administration (5 mg/kg) to male rats; type: ADME, organism-based; settings: rat; method in brief: as §3

SMILES: O=S(=O)(Nc1c(O)nc2cc(C(F)(F)F)ccc2c1-c1cc(Cl)ccc1O)C(F)(F)F
Increase (Xenopus laevis): 213%

SMILES: Nc1c(O)nc2ccccc2c1-c1cc(Cl)ccc1O
Increase (Xenopus laevis): 114%

SMILES: Nc1c(O)nc2c(C(F)(F)F)cccc2c1-c1cc(Cl)ccc1O
Increase (Xenopus laevis): 112%

SMILES: Nc1c(O)nc2ccc(C(F)(F)F)cc2c1-c1ccccc1O
Increase (Xenopus laevis): 137%

AUC (Rattus norvegicus): 19300 ng·h/g | AUC [1]: 2700 ng·h/mL | Cmax [2]: 1990 ng/g | Tmax [3]: 4.8 min | Kp [4]: 7.1 | Kp at 0.25 h [5]: 1.6 | Kp at 2 h [6]: 5.3 | half-life [7]: 8.1 h | half-life [8]: 7.6 h | concentration at 0.25 h [9]: 1310 ng/g | concentration at 2 h [10]: 1490 ng/g | concentration at 0.25 h [11]: 802 ng/mL | concentration at 2 h [12]: 281 ng/mL
SMILES: Nc1c(O)nc2ccc(C(F)(F)F)cc2c1-c1cc(Cl)ccc1O
Increase (Xenopus laevis): 186%

SMILES: Nc1c(O)nc2ccc(C(F)(F)F)cc2c1-c1ccccc1
Increase (Xenopus laevis): 111%

SMILES: Nc1c(O)nc2cccc(C(F)(F)F)c2c1-c1cc(Cl)ccc1O
Increase (Xenopus laevis): 191%

SMILES: O=c1[nH]c2cc(C(F)(F)F)ccc2n1-c1cc(Cl)ccc1O
Increase (Xenopus laevis): 132%

SMILES: CS(=O)(=O)Nc1c(O)nc2ccc(C(F)(F)F)cc2c1-c1cc(Cl)ccc1O
Increase (Xenopus laevis): 164%

SMILES: Nc1c(O)nc2ccc(Cl)cc2c1-c1cc(Cl)ccc1O
Increase (Xenopus laevis): 157%

SMILES: COc1ccc(Cl)cc1-c1c(N)c(O)nc2ccccc12
Increase (Xenopus laevis): 108%

SMILES: CC(=O)Nc1c(O)nc2ccc(C(F)(F)F)cc2c1-c1cc(Cl)ccc1O
Increase (Xenopus laevis): 120%

concentration at 0.25 h [9]: < 50 ng/g | concentration at 2 h [10]: < 50 ng/g | concentration at 0.25 h [11]: 1230 ng/mL | concentration at 2 h [12]: 125 ng/mL
SMILES: O=S(=O)(Nc1c(O)nc2ccc(C(F)(F)F)cc2c1-c1cc(Cl)ccc1O)C(F)(F)F
Increase (Xenopus laevis): 343%

Kp at 0.25 h [13]: 1.3 | Kp at 2 h [14]: 4.4 | concentration at 0.25 h [9]: 1470 ng/g | concentration at 2 h [10]: 1480 ng/g | concentration at 0.25 h [15]: 1170 ng/mL | concentration at 2 h [16]: 339 ng/mL
SMILES: Nc1c(O)nc2cc(C(F)(F)F)ccc2c1-c1cc(Cl)ccc1O
Increase (Xenopus laevis): 159%
